Marks after values point to notes of the source that are not given here.
Assays:
[1] = type: in vivo, human
Method in brief: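 Healthy volunteers in a randomized crossover each received a single 0.2 U/kg s.c. dose per period. Plasma was sampled predose and from 5 to 720 min postdose. Insulin aspart, with 15N-labelled internal standard, was captured on anti-insulin antibody magnetic beads and measured by UPLC-MS/MS (range 100-8000 pg/mL). AUC ratios and CIs came from Fieller's theorem. Time endpoints were summarised descriptively by treatment.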

healthy subjects [2] = test: Safety: treatment-emergent adverse events; type: in vivo, human; conditions: single s.c. dose 0.2 U/kg; for Headache, number of subjects / Headache, percentage of subjects / Injection site erythema, number of subjects / Injection site erythema, percentage of subjects / Nasopharyngitis, number of subjects / Nasopharyngitis, percentage of subjects / Hypoglycaemia, events (one subject each): TEAE
Method in brief: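 In a randomized three-period crossover with washouts, each subject received a single 0.2 U/kg s.c. dose per period. Treatment-emergent adverse events were recorded per treatment and graded mild, moderate or severe. They were summarised descriptively by visit/treatment as subject counts, percentages and event numbers.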

healthy subjects [3] = test: Pharmacodynamics: automated euglycaemic glucose clamp; type: in vivo, human; conditions: Ref‐InsAsp‐US vs. Ref‐InsAsp‐EU (N = 65); two-sided 90% CI; Fieller's theorem
Method in brief: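 Healthy adults aged 18-65 with BMI 18.5-29.0 kg/m2 and fasting glucose ≤5.5 mmol/L. Randomized crossover: single 0.2 U/kg s.c. dose per period, 12- to 16-day washout. Before dosing, variable i.v. human insulin brought blood glucose to the 81 mg/dL target. Glucose infusion was then adjusted automatically over a 12 h clamp, GIR logged every minute. Partial-AUC ratios with CIs came from Fieller's theorem.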

[4] = healthy subjects, single s.c. dose 0.2 U/kg, plasma, arithmetic mean (SD)
[5] = Ref‐InsAsp‐US vs. Ref‐InsAsp‐EU (N = 66), two-sided 90% CI, Fieller's theorem

For Insulin aspart [Ref‐InsAsp‐EU], the “t50%‐early (time to half‐maximum before Cmax)” value [1, 4] was 0.45 (0.12) h, the “t50%‐late (time to half‐maximum after Cmax)” value [1, 4] was 3.1 (0.84) h and the “tmax (time to maximum observed insulin aspart concentration)” value [1, 4] was 1.10 (0.53) h. For the same substance, the “λz (terminal elimination rate constant)” value [1, 4] was 0.86 (0.28) /h, the “Headache, number of subjects” value (healthy subjects [2]) was “eight” and the “Headache, percentage of subjects” value (healthy subjects [2]) was 11.9%. The “Injection site erythema, number of subjects” value (healthy subjects [2]) was “one”, the “Injection site erythema, percentage of subjects” value (healthy subjects [2]) was 1.5% and the “Nasopharyngitis, number of subjects” value (healthy subjects [2]) was “two”. The “Nasopharyngitis, percentage of subjects” value (healthy subjects [2]) was 3.0%, the “Number of TEAE events” value (healthy subjects [2]) was 13 events and the “Subjects with at least one TEAE, percentage” value (healthy subjects [2]) was 19.4%. For the same substance, the “Subjects with at least one treatment‐emergent adverse event (TEAE), number” value (healthy subjects [2]) was 13 subjects.

In the case of Insulin aspart [Ref‐InsAsp‐US], the “AUC0‐6h LS‐mean ratio” value [1, 5] is reported as 99.71 (97.90; 101.52) %, the “AUC6‐12h LS‐mean ratio” value [1, 5] is reported as 107.18 (83.81; 137.45) % and the “t50%‐late (time to half‐maximum after Cmax)” value [1, 4] is reported as 3.13 (0.86) h. For the same substance, the “tmax (time to maximum observed insulin aspart concentration)” value [1, 4] was 1.11 (0.45) h, the “λz (terminal elimination rate constant)” value [1, 4] was 0.82 (0.27) /h and the “AUCGIR,0‐4h LS‐mean ratio” value (healthy subjects [3]) was 94.11 (90.37; 97.99) ^b %. The “AUCGIR,0‐6h LS‐mean ratio” value (healthy subjects [3]) was 94.81 (91.46; 98.27) ^b %, the “AUCGIR,6h‐last LS‐mean ratio” value (healthy subjects [3]) was 101.05 (95.75; 106.64) ^b % and the “Headache, number of subjects” value (healthy subjects [2]) was “five”. The “Headache, percentage of subjects” value (healthy subjects [2]) was 7.2%, the “Hypoglycaemia, events (one subject each)” value (healthy subjects [2]) was “one” and the “Injection site erythema, number of subjects” value (healthy subjects [2]) was “one”. The “Injection site erythema, percentage of subjects” value (healthy subjects [2]) was 1.4%, the “Nasopharyngitis, number of subjects” value (healthy subjects [2]) was “none” and the “Number of TEAE events” value (healthy subjects [2]) was 12 events. For the same substance, the “Subjects with at least one TEAE, percentage” value (healthy subjects [2]) was 15.9% and the “Subjects with at least one treatment‐emergent adverse event (TEAE), number” value (healthy subjects [2]) was 11 subjects.

In the case of “MYL‐1601D: rapid‐acting human insulin analogue, biosimilar insulin aspart 100 U/mL, produced by recombinant DNA technology utilizing Pichia pastoris (Mylan)”, the “Headache, number of subjects” value (healthy subjects [2]) is reported as “four”, the “Headache, percentage of subjects” value (healthy subjects [2]) is reported as 5.7% and the “Hypoglycaemia, events (one subject each)” value (healthy subjects [2]) is reported as “one”. The “Injection site erythema, number of subjects” value (healthy subjects [2]) was “two”, the “Injection site erythema, percentage of subjects” value (healthy subjects [2]) was 2.9% and the “Nasopharyngitis, number of subjects” value (healthy subjects [2]) was “three”. For the same substance, the “Nasopharyngitis, percentage of subjects” value (healthy subjects [2]) was 4.3%, the “Number of TEAE events” value (healthy subjects [2]) was 18 events and the “Subjects with at least one TEAE, percentage” value (healthy subjects [2]) was 15.7%.

Reference: publication PMC9292719 (Diabetes, Obesity & Metabolism, 2021)
